Compounds with a hit are over-represented: about 1.4% of the library has one in this group of screens.
GSTO1 inh: blocks human GSTO1 in RBBP9 counter-screen. AID 1974. actives 1.1% (n = 300,000). inhibition, % at 5.96 µM. P78417. recombinant GSTO1, activity-based probe fluorescence polarization;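 active = inhibition above the campaign mean inhibition plus 3 SD, cut at about 35% in these data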
Target sequence (P78417 whole entry, looked up): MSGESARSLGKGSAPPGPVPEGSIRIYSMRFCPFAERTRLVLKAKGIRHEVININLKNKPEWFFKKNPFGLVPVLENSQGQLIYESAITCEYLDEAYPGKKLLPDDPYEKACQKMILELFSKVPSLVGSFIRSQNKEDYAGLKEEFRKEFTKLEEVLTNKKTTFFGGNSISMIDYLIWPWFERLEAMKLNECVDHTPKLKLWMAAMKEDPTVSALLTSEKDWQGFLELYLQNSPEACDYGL
Fh CTSL1 inh: counter-screen for PFM18AAP inhibitors: inhibitors of F. hepatica cathepsin L1; recombinant F. hepatica cathepsin L1, Z-Leu-Arg-MCA fluorescence; inhibition, % at 5.96 µM; actives 0.49% (n = 300,000);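 active = inhibition above the mean of all tested compounds plus 3 SD, set per screening campaign, cut at about 17% in these data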
TDP2 absorb: blocks human TDP2 phosphodiesterase activity | O95551 | recombinant TDP2, T5PNP hydrolysis, p-nitrophenol absorbance 415 nm | inhibition, % at 12.8 µM | actives 0.34% (n = 370,000) | AID 720702;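 active = inhibition above the mean of all tested compounds plus 3 SD, set per campaign, cut at about 25% in these data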
Target sequence (O95551 whole entry, looked up): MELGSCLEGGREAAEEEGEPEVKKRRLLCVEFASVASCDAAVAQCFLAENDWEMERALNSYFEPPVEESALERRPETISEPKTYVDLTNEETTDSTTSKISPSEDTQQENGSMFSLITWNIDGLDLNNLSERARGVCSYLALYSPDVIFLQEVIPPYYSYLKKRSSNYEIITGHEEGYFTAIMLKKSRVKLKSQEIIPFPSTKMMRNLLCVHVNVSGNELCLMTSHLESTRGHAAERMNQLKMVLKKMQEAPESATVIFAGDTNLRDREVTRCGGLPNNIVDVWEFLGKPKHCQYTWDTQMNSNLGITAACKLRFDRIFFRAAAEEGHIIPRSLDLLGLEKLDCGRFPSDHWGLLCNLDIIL
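Assay system: Recombinant human TDP2 | Quantity: 120 nM TDP2 per well | Incubation: 2 h at 37 °C | Signal: Epi absorbance | Evaluation: Percent inhibition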
PAD4 inh: blocks human protein arginine deiminase 4 | Q9UM07 | recombinant PAD4, RCA probe fluorescence polarization | inhibition, % at 6.36 µM | actives 0.41% (n = 330,000);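 active = percent inhibition above a cutoff equal to the mean of all tested compounds plus 3 SD, cut at about 15% in these data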
GSTO1 inh conf: confirmation of human GSTO1 inhibitors; recombinant GSTO1, probe fluorescence polarization; inhibition, % at 5.96 µM; AID 2176; shares compounds with GSTO1 inh; actives 54% (n = 2,400);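 active = inhibition above the primary screen's cutoff, its mean inhibition plus 3 SD, cut at about 35% in these data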;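 also: loss of polarization as inhibitors block binding of rhodamine sulfonate ester activity probe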
PAD4 FP conf: PAD4 (human) inhibition, confirmed. shares compounds with PAD4 inh. recombinant PAD4, RCA probe fluorescence polarization. inhibition, % at 6.36 µM. actives 28% (n = 1,200). AID 488796;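 active = mean inhibition across replicates above the hit cutoff set by the earlier primary screen, cut at about 15% in these data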;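 also: inhibitors block active-site labeling by the probe so polarization falls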
TDP2 confirm: human TDP2 inhibition, confirmation; recombinant human TDP2, absorbance read-out; shares compounds with TDP2 absorb; actives 22% (n = 1,100); inhibition, % at 12.8 µM; in the data active = inhibition above about 25%
Large screens that a line does not name were inactive (follow-up assays come after a bar, where shown).

CC(=O)Oc1ccc(/C=C2/C(=O)N(c3ccccc3)N=C2C)cc1	GSTO1 inh 52, TDP2 absorb 71, PAD4 inh 54 | GSTO1 inh conf inactive | PAD4 FP conf inactive
CCOC(=O)C1=C[C@@H](C(C)(C)C)N(S(=O)(=O)c2ccc([N+](=O)[O-])cc2)[C@H]1c1cccc(Cl)c1	none (no result: GSTO1 inh, Fh CTSL1 inh, PAD4 inh)
O=C1C=C(N2CCOCC2)c2ccccc2C1=O	GSTO1 inh 90, Fh CTSL1 inh 112, TDP2 absorb 65, PAD4 inh 60 | GSTO1 inh conf 99 | PAD4 FP conf 66 | TDP2 confirm 86
O=C(N[C@H](C(=O)N1CCC[C@H]1C(=O)NCCc1ccccc1Cl)C1CCCCC1)c1ccccc1	none (no result: GSTO1 inh, Fh CTSL1 inh, PAD4 inh)
Cc1ccc(NC2=C(Cl)C(=O)OC2OC(=O)c2ccccc2)c(C)c1 (stereo unspecified)	none
COc1cccc2c1nc(C)c1cc(C)oc12	none
COc1cccc2c1C(=O)c1c(O)c3c(c(O)c1C2=O)C[C@@](O)(C(=O)CO)C[C@@H]3O[C@H]1C[C@H](N)[C@H](O)[C@H](C)O1	GSTO1 inh 45, PAD4 inh 58 | GSTO1 inh conf inactive | PAD4 FP conf 68
Oc1cccc(C=NCc2ccccc2)c1O	GSTO1 inh 89, PAD4 inh 21 | GSTO1 inh conf inactive | PAD4 FP conf inactive
O=C1c2cccc(Cl)c2C(=O)c2c1cccc2N1CCCC1	GSTO1 inh 44, TDP2 absorb 26 | GSTO1 inh conf inactive | TDP2 confirm inactive
NC(=O)C1CCN(C2=C(Cl)C(=O)c3ccccc3C2=O)CC1	GSTO1 inh 87, Fh CTSL1 inh 24, TDP2 absorb 50 | GSTO1 inh conf 80 | TDP2 confirm 76
CN(C)C(C(=O)NC1CCCCC1)c1ccc(Cl)cc1 (stereo unspecified)	none
Cc1ccc(NC(=S)NNC(=O)c2cnccn2)cc1	none (no result: GSTO1 inh, Fh CTSL1 inh, PAD4 inh)
CC(=O)N/N=C/c1cc([N+](=O)[O-])ccc1OCCOc1ccccc1	none
CC1(OC(=O)C2CCCC2)C(=O)C=C2C=C(c3ccsc3)N(CCc3ccccn3)C=C2C1=O (stereo unspecified)	GSTO1 inh 49, PAD4 inh 19 | GSTO1 inh conf inactive | PAD4 FP conf inactive
O=C(NN=C1CCCC1)c1ccc(Cl)cc1	none
C/C(=C\C(=O)c1cccnc1)Nc1ccc(O)cc1	GSTO1 inh 38, TDP2 absorb 27, PAD4 inh 98 | GSTO1 inh conf inactive | PAD4 FP conf inactive | TDP2 confirm inactive
Cc1ccccc1N1C(=O)C(Cl)=C(N2CCOCC2)C1=O	none
O=c1[nH]c(Nc2ccc(F)cc2)cc2ccccc12	GSTO1 inh 67, Fh CTSL1 inh 58, TDP2 absorb 77, PAD4 inh 43 | GSTO1 inh conf 44 | PAD4 FP conf 17 | TDP2 confirm 65
O=C(O)c1cccc(NC2=C(N3CCOCC3)C(=O)c3ccccc3C2=O)c1	GSTO1 inh 47, Fh CTSL1 inh 50, TDP2 absorb 37 | GSTO1 inh conf inactive | TDP2 confirm 51
CNCc1ccccc1Sc1cccc(O)c1	none
O=c1oc(Nc2ccccc2Cl)nc2ccccc12	none (no result: GSTO1 inh, Fh CTSL1 inh, PAD4 inh)
COc1ccc(/C=C2/C(=O)N(c3ccccc3)N=C2C)cc1	GSTO1 inh 47, PAD4 inh 57 (no result: TDP2 absorb) | GSTO1 inh conf inactive | PAD4 FP conf inactive
CCOC(=O)C1C[C@@H](O)C=CC1=O (stereo partly specified)	none (no result: GSTO1 inh, Fh CTSL1 inh, PAD4 inh)
CN(Cc1ccccc1)C(=O)OCc1cn(Cc2cccc(F)c2F)nn1	none (no result: GSTO1 inh, Fh CTSL1 inh, PAD4 inh)
Fc1ccc(NC2CCC23CCC(c2ccccc2)CC3)cc1C(F)(F)F (stereo unspecified)	none (no result: GSTO1 inh, Fh CTSL1 inh, PAD4 inh)
CCOc1ccc(NC(=S)NC(=O)/C=C/c2ccco2)cc1	none
COC(=O)CNC(=O)[C@H](Cc1ccccc1)NC1(C(=O)NCCc2c[nH]c3ccccc23)CCCCC1	none (no result: GSTO1 inh, Fh CTSL1 inh, PAD4 inh)
Cc1ccc(N2C(=O)c3cccc4c(N)ccc(c34)C2=O)c2cccnc12	none
O=C1N(Cc2ccccc2)c2ccccc2C12CCCc1sc(CCc3ccccc3)nc12 (stereo unspecified)	none (no result: GSTO1 inh, Fh CTSL1 inh, PAD4 inh)
Cc1ccc(C)c(NC(=O)Cn2nnc(-c3ccncc3)n2)c1	none (no result: GSTO1 inh, Fh CTSL1 inh, PAD4 inh)
COC(=O)C1=C(C)N(Cc2ccc(C(F)(F)F)cc2)C(=NCc2ccc(C(F)(F)F)cc2)NC1c1ccccc1 (stereo unspecified)	none (no result: GSTO1 inh, Fh CTSL1 inh, PAD4 inh)
CCCCCOC(=O)c1c(N)n(CCOC)c2nc3ccccc3nc12	GSTO1 inh 65, PAD4 inh 26 | GSTO1 inh conf inactive | PAD4 FP conf inactive
CN(C)c1cccc2c1c(NS(=O)(=O)c1cn(C)cn1)nn2C	GSTO1 inh 54, TDP2 absorb 44 | GSTO1 inh conf inactive | TDP2 confirm 32
CCOc1cc(/C=C2/C(=O)N(c3ccccc3)N=C2C)ccc1OC(=O)c1cccs1	GSTO1 inh 66, PAD4 inh 54 (no result: TDP2 absorb) | GSTO1 inh conf inactive | PAD4 FP conf inactive
CC1=NN(c2ccccc2)C(=O)/C1=C/c1cccc(C)c1	GSTO1 inh 59, TDP2 absorb 79, PAD4 inh 56 | GSTO1 inh conf inactive | PAD4 FP conf inactive
CCN(CC)c1ccc(N=Cc2c(C)[nH]c3ccccc23)cc1	GSTO1 inh 56, PAD4 inh 25 | GSTO1 inh conf inactive | PAD4 FP conf inactive
CC(C(=O)NC1CC(C)(C)NC(C)(C)C1)c1ccc([N+](=O)[O-])cc1 (stereo unspecified)	none
O=c1[nH]c(Nc2ccccc2Cl)cc2ccccc12	GSTO1 inh 40, TDP2 absorb 71, PAD4 inh 28 | GSTO1 inh conf inactive | PAD4 FP conf inactive | TDP2 confirm 43
COc1cc(/C=C2/C(=O)N(c3cccc(Br)c3)N=C2C)cc(OC)c1O	GSTO1 inh 42, PAD4 inh 27 | GSTO1 inh conf inactive | PAD4 FP conf inactive
Cc1ccc(C2C(C#N)=C(N)Oc3n[nH]c(-c4cccs4)c32)cc1 (stereo unspecified)	GSTO1 inh 40, TDP2 absorb 32, PAD4 inh 41 | GSTO1 inh conf inactive | PAD4 FP conf inactive | TDP2 confirm inactive
COC(=O)N1C[C@H](OCc2ccc3c(c2)OCO3)[C@H]2C[C@@H]1c1ccccc1O2	none (no result: GSTO1 inh, Fh CTSL1 inh, PAD4 inh)
O=C(N1CCc2[nH]c3ccccc3c2C1)C(F)(F)F	GSTO1 inh 88, Fh CTSL1 inh 106, PAD4 inh 58 | GSTO1 inh conf inactive | PAD4 FP conf inactive
COC(=O)CCC(=O)OC1(C)C(=O)C=C2C=C(C3CC3)N(CCCOC(C)C)C=C2C1=O (stereo unspecified)	GSTO1 inh 59, PAD4 inh 30 (no result: TDP2 absorb) | GSTO1 inh conf inactive | PAD4 FP conf inactive
O=C(O)c1cc(-c2ccc(/C=C3\NC(=O)N(c4ccccc4)C3=O)o2)ccc1Cl	none
O=C1C(Cl)=C(NC(=O)c2ccccc2)C(=O)C(Cl)=C1NC(=O)c1ccccc1	GSTO1 inh 79, TDP2 absorb 59, PAD4 inh 51 | GSTO1 inh conf inactive | TDP2 confirm 33
CC[C@H](CCCCCC#N)CCC(=O)N(c1ccccc1)c1ccccc1	none (no result: GSTO1 inh, Fh CTSL1 inh, PAD4 inh)

Screens as filed in PubChem BioAssay.
